In ChEMBL document CHEMBL2176902, “Identification of small-molecule enhancers of arginine methylation catalyzed by coactivator-associated arginine methyltransferase 1” (J Med Chem, 2012):
Active and inactive are the calls of the source. The calls are words filed in the database; no cut-off is given here.

What was measured:
[1] = biological target: Protein arginine N-methyltransferase 1 (Homo sapiens) (UniProt Q99873); assay: Inhibition of human recombinant GST-PRMT1 expressed Escherichia coli BL21 using Npl3p substrate as substrate and [3H]-SAM at 50 uM after 90 mins by scintillation counting
In short: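 Human recombinant PRMT1 was incubated with Npl3p substrate and [³H]SAM (0.42 μM) in PBS pH 7.4 with compound at 50 μM for 90 min at 30 °C. Percent inhibition was determined.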

[2] = biological target: T1, Histone-arginine methyltransferase CARM1 (Homo sapiens) (UniProt Q86X55); assay: Activation of recombinant CARM1 using PABP1 as substrate and [3H]-SAM at 50 uM after 90 mins by scintillation counting
T1 sequence (whole entry): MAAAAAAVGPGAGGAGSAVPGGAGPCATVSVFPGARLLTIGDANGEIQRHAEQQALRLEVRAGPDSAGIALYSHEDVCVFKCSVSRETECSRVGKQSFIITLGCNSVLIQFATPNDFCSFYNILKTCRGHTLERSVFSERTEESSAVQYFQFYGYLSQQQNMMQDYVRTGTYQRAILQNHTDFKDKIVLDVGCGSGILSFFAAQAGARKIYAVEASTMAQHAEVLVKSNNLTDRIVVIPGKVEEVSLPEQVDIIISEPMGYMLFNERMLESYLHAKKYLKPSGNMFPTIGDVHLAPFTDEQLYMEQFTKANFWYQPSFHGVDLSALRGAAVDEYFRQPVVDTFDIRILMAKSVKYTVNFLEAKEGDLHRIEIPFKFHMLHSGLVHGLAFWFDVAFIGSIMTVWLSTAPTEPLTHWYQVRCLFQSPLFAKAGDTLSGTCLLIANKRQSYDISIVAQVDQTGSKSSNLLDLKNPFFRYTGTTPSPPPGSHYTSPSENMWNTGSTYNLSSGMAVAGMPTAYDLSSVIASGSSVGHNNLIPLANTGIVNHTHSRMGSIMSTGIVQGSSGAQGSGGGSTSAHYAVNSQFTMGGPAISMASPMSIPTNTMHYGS
In short: (§1)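 Recombinant CARM1 (0.2 μg) was incubated with PABP1 substrate and [³H]SAM (0.42 μM) in PBS pH 7.4 for 90 min at 30 °C. Compound was tested at 50 μM, or at 3–100 μM for concentration series. Bands were Ponceau-stained, excised and counted by liquid scintillation. Activity is given as % of DMSO control; no-SAM reactions served as negative control; at least two experiments.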

[3] = biological target: T1, Histone-arginine methyltransferase CARM1 (Homo sapiens); assay: Activation of recombinant CARM1 using histone H3 as substrate and [3H]-SAM at 50 uM after 90 mins by scintillation counting
In short: (§2)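 Recombinant CARM1 (0.2 μg) was incubated with histone H3 (1.1 μM) and [³H]SAM (0.42 μM) in PBS pH 7.4 with compound (50 μM) for 90 min at 30 °C. Methylation was measured by scintillation counting. Activity is expressed as % relative to DMSO, as the mean of at least two separate experiments.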

[4] = biological target: T2, Histone-lysine N-methyltransferase SETD7 (Homo sapiens) (UniProt Q8WTS6); assay: Inhibition of recombinant SET7 using histone H3 as substrate at 50 uM and [3H]-SAM after 90 mins by scintillation counting
T2 sequence (whole entry): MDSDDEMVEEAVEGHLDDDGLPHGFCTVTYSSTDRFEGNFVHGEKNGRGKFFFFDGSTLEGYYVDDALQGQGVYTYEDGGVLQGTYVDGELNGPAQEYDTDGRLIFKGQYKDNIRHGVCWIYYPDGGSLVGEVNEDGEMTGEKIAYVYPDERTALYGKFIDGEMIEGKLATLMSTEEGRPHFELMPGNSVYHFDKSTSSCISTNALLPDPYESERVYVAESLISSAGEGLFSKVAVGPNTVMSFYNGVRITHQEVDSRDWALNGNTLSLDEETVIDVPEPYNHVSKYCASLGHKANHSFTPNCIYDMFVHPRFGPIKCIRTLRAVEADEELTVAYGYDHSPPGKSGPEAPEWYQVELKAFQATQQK

[5] = biological target: Protein arginine N-methyltransferase 3 (Homo sapiens) (UniProt O60678); assay: Inhibition of recombinant PRMT3 using glycine- and arginine-rich motif as substrate at 50 uM and [3H]-SAM after 90 mins by scintillation counting
In short: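 Recombinant PRMT3 was incubated with GAR-motif substrate and [³H]SAM (0.42 μM) in PBS pH 7.4 with compound at 50 μM for 90 min at 30 °C.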

[6] = biological target: T1, Histone-arginine methyltransferase CARM1 (Homo sapiens); assay: Activation of recombinant CARM1 using PABP1 as substrate and [3H]-SAM after 90 mins by scintillation counting; in short: as §1
[7] = biological target: T1, Histone-arginine methyltransferase CARM1 (Homo sapiens); assay: Activation of recombinant CARM1 using histone H3 as substrate and [3H]-SAM after 90 mins by scintillation counting; in short: as §2
[8] = biological target: Protein arginine N-methyltransferase 6 (Homo sapiens) (UniProt Q96LA8); assay: Inhibition of recombinant PRMT6 using histone H3 as substrate at 50 uM and [3H]-SAM after 90 mins by scintillation counting
[9] = biological target: T1, Histone-arginine methyltransferase CARM1 (Homo sapiens); assay: Activation of recombinant CARM1 expressed in HEK293 cells co-expressing 3XFLAG-tagged PABP1 assessed as arginine methylation of PABP1 at 50 uM after 24 hrs; type: cell-based
In short: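 Flp-In T-Rex HEK293 cells stably carrying Tet-inducible 3XFLAG-PABP1 were kept in DMEM/10% FBS with blasticidin and hygromycin. They were plated at 1 × 10⁵ cells/mL and the medium was changed after 12 h. Cells then got compound with or without tetracycline (1 μg/mL) for 24 h. RIPA lysates were immunoblotted with anti-methyl-PABP1 and anti-FLAG. Band densities were compared to DMSO control.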

[10] = biological target: T1, Histone-arginine methyltransferase CARM1 (Homo sapiens); assay: Inhibition of recombinant CARM1 using histone H3 as substrate at 50 uM and [3H]-SAM after 90 mins by scintillation counting
In short: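 Recombinant CARM1 (0.2 μg) incubated with histone H3 substrate (0.5 μg; H3 1.1 μM) and [3H]SAM (0.42 μM) in PBS pH 7.4 with 50 μM compound, 90 min, 30 °C. Bands Ponceau-stained, excised, scintillation counted; activity expressed as percent of DMSO control. Means of at least two separate experiments, SD in percentage points.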

Protein arginine N-methyltransferase 1 (Homo sapiens), sequence (Q99873 whole entry, looked up): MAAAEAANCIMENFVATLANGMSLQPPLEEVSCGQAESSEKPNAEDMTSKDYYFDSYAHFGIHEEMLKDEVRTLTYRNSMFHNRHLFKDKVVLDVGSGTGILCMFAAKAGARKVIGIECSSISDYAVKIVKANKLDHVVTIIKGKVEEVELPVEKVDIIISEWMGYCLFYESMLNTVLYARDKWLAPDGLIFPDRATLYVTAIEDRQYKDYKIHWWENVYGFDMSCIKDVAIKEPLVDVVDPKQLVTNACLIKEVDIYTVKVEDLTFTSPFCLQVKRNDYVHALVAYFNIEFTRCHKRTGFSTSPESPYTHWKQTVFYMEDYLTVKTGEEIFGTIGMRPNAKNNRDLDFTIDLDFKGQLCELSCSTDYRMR
Protein arginine N-methyltransferase 6 (Homo sapiens), sequence (Q96LA8 whole entry, looked up): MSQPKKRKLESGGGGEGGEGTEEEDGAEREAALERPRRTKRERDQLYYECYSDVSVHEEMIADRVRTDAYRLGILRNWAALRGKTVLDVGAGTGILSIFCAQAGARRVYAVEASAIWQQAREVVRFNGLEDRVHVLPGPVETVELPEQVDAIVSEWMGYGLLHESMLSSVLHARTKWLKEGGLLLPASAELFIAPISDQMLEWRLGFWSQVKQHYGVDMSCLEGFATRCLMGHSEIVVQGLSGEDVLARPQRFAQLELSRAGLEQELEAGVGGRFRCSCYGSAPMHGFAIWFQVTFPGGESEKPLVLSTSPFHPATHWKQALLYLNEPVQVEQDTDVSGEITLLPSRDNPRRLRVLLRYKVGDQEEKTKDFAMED
Protein arginine N-methyltransferase 3 (Homo sapiens), sequence (O60678 2-531 limits assumed): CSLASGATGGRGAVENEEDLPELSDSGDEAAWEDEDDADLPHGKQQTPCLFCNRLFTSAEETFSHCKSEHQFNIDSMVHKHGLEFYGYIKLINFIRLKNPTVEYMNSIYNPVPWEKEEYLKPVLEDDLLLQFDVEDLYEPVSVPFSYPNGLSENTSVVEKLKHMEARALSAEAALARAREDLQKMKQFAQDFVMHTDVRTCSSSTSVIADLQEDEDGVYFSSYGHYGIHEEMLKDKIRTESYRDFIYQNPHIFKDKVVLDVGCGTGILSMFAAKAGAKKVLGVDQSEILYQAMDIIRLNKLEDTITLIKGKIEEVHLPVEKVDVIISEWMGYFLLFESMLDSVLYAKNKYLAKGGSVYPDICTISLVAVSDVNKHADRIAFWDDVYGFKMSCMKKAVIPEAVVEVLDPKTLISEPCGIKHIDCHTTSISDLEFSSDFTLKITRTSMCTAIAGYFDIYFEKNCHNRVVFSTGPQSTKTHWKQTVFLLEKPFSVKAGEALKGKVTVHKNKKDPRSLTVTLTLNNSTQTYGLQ

Compound | inhibition [1] | Activity [2] | Activity [3] | further results
N#Cc1ccc(NC(=O)NCC(=O)Nc2ccc3[nH]c(C(=O)O)cc3c2)cc1 | inactive | 81.2% | 143% | 
CN(C)c1ccc(NC(=O)NCC(=O)Nc2ccc3[nH]c(C(=O)O)cc3c2)cc1 | inactive | 135% | 48.3% | 
CCOC(=O)c1cc2cc(NC(=O)CNC(=O)Nc3ccc(N(C)C)cc3)ccc2[nH]1 | inactive | 70.6% | 102% | 
Cc1ccc(NC(=O)NCC(=O)Nc2ccc3[nH]c(C(=O)O)cc3c2)cc1 | inactive | 149% | 111% | 
O=C(CNC(=O)Nc1ccc([N+](=O)[O-])cc1)Nc1ccc2[nH]c(C(=O)O)cc2c1 | inactive | 85.3% | 142% | 
CCOC(=O)c1cc2cc(NC(=O)CNC(=O)Nc3ccccc3)ccc2[nH]1 | inactive | 10.5% | 134% | 
CCOC(=O)c1cc2cc(NC(=O)CNC(=O)Nc3ccc([N+](=O)[O-])cc3)ccc2[nH]1 | inactive | 299% | 176% | inhibition [4]: 10.2%; inhibition [5]: 54.7%; Activity [6]: Dose-dependent effect; Activity [7]: Dose-dependent effect; inhibition [8]: 19.3%
CCOC(=O)c1cc2cc(NC(=O)CNC(=O)Nc3ccc(C)cc3)ccc2[nH]1 | inactive | 382% | 127% | Activity [9]: Active
O=C(CNC(=O)Nc1ccccc1)Nc1ccc2[nH]c(C(=O)O)cc2c1 | inactive | 172% | 167% | 
CCOC(=O)c1cc2cc(NC(=O)CNC(=O)Nc3ccc(C#N)cc3)ccc2[nH]1 | inactive | 358% | 115% | Activity [9]: Active
O=C(Nc1ccc2cc(C(=O)O)cc(O)c2c1)Nc1ccc2cc(C(=O)O)cc(O)c2c1 |  |  | 83.1% | 
O=C(CNC(=O)Nc1ccccc1)Nc1ccc2[nH]cc(C(=O)O)c2c1 | inactive |  |  | 
O=C(Nc1ccc2c(O)cc(S(=O)(=O)O)cc2c1)Nc1ccc2c(O)cc(S(=O)(=O)O)cc2c1 |  |  | 74% | inhibition [4]: 34.3%; inhibition [5]: 101%; inhibition [10]: 74.8%; inhibition [8]: 40.7%

The next lines start with results.

inhibition [1] | Activity [2] | Activity [3] | Compound | further results
inactive |  |  | Cc1ccc(NC(=O)NCC(=O)Nc2ccc3[nH]cc(C(=O)O)c3c2)cc1 | 
inactive |  |  | O=C(CNC(=O)Nc1ccc([N+](=O)[O-])cc1)Nc1ccc2[nH]cc(C(=O)O)c2c1 | 
inactive |  |  | COc1ccc(NC(=O)NCC(=O)Nc2ccc3[nH]cc(C(=O)O)c3c2)cc1 | 
inactive | 74.7% | 183% | CCOC(=O)c1cc2cc(NC(=O)CNC(=O)Nc3ccc(OC)cc3)ccc2[nH]1 | 
inactive | 115% | 134% | COC(=O)c1c[nH]c2ccc(NC(=O)CNC(=O)Nc3ccc([N+](=O)[O-])cc3)cc12 | 
inactive | 4.7% | 39.7% | COC(=O)c1c[nH]c2ccc(NC(=O)CNC(=O)Nc3ccc(C)cc3)cc12 | 
inactive | 28.2% | 62.7% | COC(=O)c1c[nH]c2ccc(NC(=O)CNC(=O)Nc3ccc(OC)cc3)cc12 | 
inactive | 96.3% | 211% | COc1ccc(NC(=O)NCC(=O)Nc2ccc3[nH]c(C(=O)O)cc3c2)cc1 | 
inactive | 7.6% | 125% | COC(=O)c1c[nH]c2ccc(NC(=O)CNC(=O)Nc3ccc(N(C)C)cc3)cc12 | 
inactive |  |  | N#Cc1ccc(NC(=O)NCC(=O)Nc2ccc3[nH]cc(C(=O)O)c3c2)cc1 | 
inactive | 38.8% | 135% | COC(=O)c1c[nH]c2ccc(NC(=O)CNC(=O)Nc3ccc(C#N)cc3)cc12 | 
inactive | 26.5% | 74.7% | COC(=O)c1c[nH]c2ccc(NC(=O)CNC(=O)Nc3ccccc3)cc12 | 
inactive |  |  | CN(C)c1ccc(NC(=O)NCC(=O)Nc2ccc3[nH]cc(C(=O)O)c3c2)cc1 | 
